According to ChEMBL document CHEMBL5046217, “Discovery of New Imidazo[2,1-b]thiazole Derivatives as Potent Pan-RAF Inhibitors with Promising In Vitro and In Vivo Anti-melanoma Activity” (J Med Chem, 2021):
Each block holds one compound with its values, some of them ahead of it. The source made the active and inactive calls. The rule behind the calls is not given here.

Experiments:
A-375 [1] = test: Inhibition of Pan-Raf in human A-375 cells assessed as reduction in MEK phosphorylation at 5 uM measured after 24 hrs by immunoblot assay; format: cell-based
Outline: (§1)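 A375 cells were treated for 24 h, including at 5 μM alongside vemurafenib. Cells were lysed in RIPA buffer with phosphatase and protease inhibitors, separated by SDS-PAGE and blotted to PVDF. Blots were probed for phospho-MEK1/2, phospho-ERK1/2, total MEK and total ERK, with chemiluminescent detection.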

A-375 [2] = test: Inhibition of Pan-Raf in human A-375 cells assessed as reduction in ERK phosphorylation at 5 uM measured after 24 hrs by immunoblot assay; format: cell-based; outline: as §1
Malme-3M [3] = test: Antiproliferative activity against human Malme-3M cells assessed as cell growth inhibition measured after 48 hrs by SRB assay
LOX IMVI [4] = test: Antiproliferative activity against human LOX IMVI cells assessed as cell growth inhibition measured after 48 hrs by SRB assay
SK-MEL-5 [5] = test: Antiproliferative activity against human SK-MEL-5 cells assessed as total growth inhibition measured after 48 hrs by SRB assay; conditions: SK-MEL-5, 48 h
[6] = tested on: Panel renal (Carcinoma cell lines); test: Antiproliferative activity against human Panel renal (Carcinoma cell lines) assessed as cell growth inhibition measured after 48 hrs by SRB assay
[7] = molecular target: RAF proto-oncogene serine/threonine-protein kinase (Homo sapiens, UniProt P04049); test: Inhibition of human wild type CRAF using myelin basic protein as substrate in presence of [gamma-33P]ATP incubated for 40 mins by scintillation counting method
MDA-MB-435 [8] = test: Antiproliferative activity against human MDA-MB-435 cells assessed as total growth inhibition measured after 48 hrs by SRB assay; conditions: MDA-MB-435, 48 h
[9] = Cytotoxicity against human BJ cells assessed as cell growth inhibition incubated for 48 hrs by MTT assay; format: toxicity, cell-based
Outline: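 BJ1 normal skin fibroblasts were seeded at 10 × 10³ cells/well with compound in triplicate wells and grown in DMEM-F12 at 37 °C, 5% CO₂, across an eight-point dilution series. Growth inhibition was calculated as (1 − T/C) × 100, and IC50 was taken from the dose–response curve.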

Malme-3M [10] = test: Antiproliferative activity against human Malme-3M cells assessed as total growth inhibition measured after 48 hrs by SRB assay
[11] = tested on: Panel melanoma (Carcinoma cell lines); test: Antiproliferative activity against human Panel melanoma (Carcinoma cell lines) assessed as cell growth inhibition measured after 48 hrs by SRB assay
[12] = tested on: Panel colon (Carcinoma cell lines); test: Antiproliferative activity against human Panel colon (Carcinoma cell lines) assessed as cell growth inhibition measured after 48 hrs by SRB assay
in vitro = conditions: human, BJ cells and Malme-3M cells
MDA-MB-435 [13] = test: Antiproliferative activity against human MDA-MB-435 cells assessed as cell growth inhibition measured after 48 hrs by SRB assay; conditions: MDA-MB-435, 48 h
UACC-257 [14] = test: Antiproliferative activity against human UACC-257 cells assessed as total growth inhibition measured after 48 hrs by SRB assay; conditions: UACC-257, 48 h
SK-MEL-2 [15] = test: Antiproliferative activity against human SK-MEL-2 cells assessed as cell growth inhibition measured after 48 hrs by SRB assay; conditions: SK-MEL-2, 48 h
M14 [16] = test: Antiproliferative activity against human M14 cells assessed as total growth inhibition measured after 48 hrs by SRB assay; conditions: M14, 48 h
[17] = tested on: Panel leukemia (Carcinoma cell lines); test: cells; conditions: Homo sapiens, 48 h, read-out: INH
[18] = tested on: Panel colon (Carcinoma cell lines); test: cells; conditions: Homo sapiens, 48 h, read-out: INH
UACC-257 [19] = test: Antiproliferative activity against human UACC-257 cells assessed as cell growth inhibition measured after 48 hrs by SRB assay; conditions: UACC-257, 48 h
SK-MEL-5 [20] = test: Antiproliferative activity against human SK-MEL-5 cells assessed as cell growth inhibition measured after 48 hrs by SRB assay; conditions: SK-MEL-5, 48 h
SK-MEL-28 [21] = test: Antiproliferative activity against human SK-MEL-28 cells assessed as cell growth inhibition measured after 48 hrs by SRB assay; conditions: SK-MEL-28, 48 h
SK-MEL-2 [22] = test: Antiproliferative activity against human SK-MEL-2 cells assessed as total growth inhibition measured after 48 hrs by SRB assay; conditions: SK-MEL-2, 48 h
[23] = tested on: Panel ovarian (Carcinoma cell lines); test: cells; conditions: Homo sapiens, 48 h, read-out: INH
[24] = tested on: Panel ovarian (Carcinoma cell lines); test: Antiproliferative activity against human Panel ovarian (Carcinoma cell lines) assessed as cell growth inhibition measured after 48 hrs by SRB assay
M14 [25] = test: Antiproliferative activity against human M14 cells assessed as cell growth inhibition measured after 48 hrs by SRB assay; conditions: M14, 48 h
[26] = Cytotoxicity against human L132 cells assessed as cell growth inhibition incubated for 48 hrs by MTT assay; format: toxicity, cell-based
NSCLC = test: Antiproliferative activity against human NSCLC cell line assessed as cell growth inhibition measured after 48 hrs by SRB assay
[27] = tested on: Panel CNS (Carcinoma cell lines); test: Antiproliferative activity against human Panel CNS (Carcinoma cell lines) assessed as cell growth inhibition measured after 48 hrs by SRB assay
UACC-62 [28] = test: Antiproliferative activity against human UACC-62 cells assessed as total growth inhibition measured after 48 hrs by SRB assay; conditions: UACC-62, 48 h
[29] = tested on: Panel breast (Carcinoma cell lines); test: Antiproliferative activity against human Panel breast (Carcinoma cell lines) assessed as cell growth inhibition measured after 48 hrs by SRB assay
[30] = tested on: Panel prostate (Carcinoma cell lines); test: Antiproliferative activity against human Panel prostate (Carcinoma cell lines) assessed as cell growth inhibition measured after 48 hrs by SRB assay
[31] = tested on: Panel melanoma (Carcinoma cell lines); test: cells; conditions: Homo sapiens, 48 h, read-out: INH
LOX IMVI [32] = test: Antiproliferative activity against human LOX IMVI cells assessed as total growth inhibition measured after 48 hrs by SRB assay
SK-MEL-28 [33] = test: Antiproliferative activity against human SK-MEL-28 cells assessed as total growth inhibition measured after 48 hrs by SRB assay; conditions: SK-MEL-28, 48 h
[34] = tested on: Panel leukemia (Carcinoma cell lines); test: Antiproliferative activity against human Panel leukemia (Carcinoma cell lines) assessed as cell growth inhibition measured after 48 hrs by SRB assay
UACC-62 [35] = test: Antiproliferative activity against human UACC-62 cells assessed as cell growth inhibition measured after 48 hrs by SRB assay; conditions: UACC-62, 48 h
[36] = Stability in rat plasma assessed as parent compound remaining at 10 uM measured after 30 mins by LC-MS analysis; format: ADME, cell-free; conditions: read-out: Stability
Outline: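 About 10 μM compound shaken in human or rat plasma at 37 °C for 30 and 120 min. Acetonitrile added, samples centrifuged at 4 °C, and remaining parent in the supernatant quantified by LC−MS. Procaine and diltiazem run as references.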

Chain of RAF proto-oncogene serine/threonine-protein kinase (P04049 whole entry): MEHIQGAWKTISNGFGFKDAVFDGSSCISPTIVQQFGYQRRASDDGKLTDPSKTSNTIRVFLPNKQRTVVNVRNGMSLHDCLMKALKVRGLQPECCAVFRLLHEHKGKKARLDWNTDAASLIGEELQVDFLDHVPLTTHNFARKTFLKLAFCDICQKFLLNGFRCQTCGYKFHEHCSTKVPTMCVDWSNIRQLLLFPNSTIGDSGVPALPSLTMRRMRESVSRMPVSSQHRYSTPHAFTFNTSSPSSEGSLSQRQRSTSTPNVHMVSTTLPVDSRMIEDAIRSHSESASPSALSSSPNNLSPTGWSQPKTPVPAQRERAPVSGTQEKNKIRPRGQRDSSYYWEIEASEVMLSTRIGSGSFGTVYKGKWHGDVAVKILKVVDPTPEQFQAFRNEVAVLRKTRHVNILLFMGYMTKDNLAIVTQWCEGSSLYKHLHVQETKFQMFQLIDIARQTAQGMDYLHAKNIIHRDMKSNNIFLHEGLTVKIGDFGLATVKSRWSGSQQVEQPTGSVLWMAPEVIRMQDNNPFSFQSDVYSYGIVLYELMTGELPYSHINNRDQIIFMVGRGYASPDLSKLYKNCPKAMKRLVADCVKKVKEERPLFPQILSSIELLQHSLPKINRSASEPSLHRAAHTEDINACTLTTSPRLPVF

Structure (SMILES): CCCS(=O)(=O)Nc1ccc(F)c(C(=O)c2c[nH]c3ncc(-c4ccc(Cl)cc4)cc23)c1F
inhibition (A-375 [1]): Active | inhibition (A-375 [2]): Active

IC50 [6]: 3.7 µM | IC50 [7]: 172 nM | IC50 [11]: 4.03 µM | IC50 [12]: 2190 nM | IC50 (MDA-MB-435 [13]): 1200 nM | IC50 (SK-MEL-2 [15]): 4.9 µM | IC50 (SK-MEL-5 [20]): 1700 nM | IC50 (SK-MEL-28 [21]): 5.7 µM | IC50 [24]: 3.57 µM | IC50 [27]: 6.46 µM | IC50 [29]: 13.3 µM | IC50 [30]: 2450 nM | IC50 [34]: 2990 nM
Structure (SMILES): COc1ccc(S(=O)(=O)NCCNc2nccc(-c3c(-c4ccccc4)nc4sccn34)n2)cc1
IC50 (Malme-3M [3]): 8.7 µM | IC50 (LOX IMVI [4]): 3.9 µM | TGI (SK-MEL-5 [5]): > 100 µM | TGI (MDA-MB-435 [8]): > 100 µM | IC50 at 48 h [9]: 55.6 µM | TGI (Malme-3M [10]): > 100 µM | selectivity ratio (in vitro): 6.4 | TGI (UACC-257 [14]): > 100 µM | TGI (M14 [16]): > 100 µM | inhibition at 10 µM [17]: 81.3% | inhibition at 10 µM [18]: 76.7% | IC50 (UACC-257 [19]): 6.4 µM | TGI (SK-MEL-2 [22]): > 100 µM | inhibition at 10 µM [23]: 73.2% | IC50 (M14 [25]): 2700 nM | IC50 at 48 h [26]: 60.2 µM | IC50 (NSCLC): 5.42 µM | TGI (UACC-62 [28]): > 100 µM | inhibition at 10 µM [31]: 83.8% | TGI (LOX IMVI [32]): > 100 µM | TGI (SK-MEL-28 [33]): > 100 µM | IC50 (UACC-62 [35]): 1100 nM

Structure (SMILES): CCN(CC)CCOC(=O)c1ccc(N)cc1 [PROCAINE]
remaining at 0.5 h, 10 µM [36]: 84.9%
